From ChEMBL document CHEMBL2311344, “Development of an in vivo active, dual EP1 and EP3 selective antagonist based on a novel acyl sulfonamide bioisostere” (Bioorg Med Chem Lett, 2013)
Activity calls are given as the source filed them. No cut-off for these calls is given here.

How the values were obtained:
Thromboxane A2 receptor = biological target: T1, Thromboxane A2 receptor (Mus musculus, UniProt P30987); assay: Antagonist activity at mouse TP receptor
T1 sequence (P30987 whole entry): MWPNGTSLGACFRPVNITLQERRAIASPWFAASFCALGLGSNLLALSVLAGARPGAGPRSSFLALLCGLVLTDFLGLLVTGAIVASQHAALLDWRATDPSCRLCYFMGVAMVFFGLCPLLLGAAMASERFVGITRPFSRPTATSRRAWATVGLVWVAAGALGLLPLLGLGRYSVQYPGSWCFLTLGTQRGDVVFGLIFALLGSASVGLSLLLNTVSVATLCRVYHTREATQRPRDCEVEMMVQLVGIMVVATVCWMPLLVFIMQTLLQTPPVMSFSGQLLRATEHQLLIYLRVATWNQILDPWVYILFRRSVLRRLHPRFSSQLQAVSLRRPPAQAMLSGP
How it was run: (§1)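 Affinity at mouse EP2, EP3 and EP4 is given as pKI. Signalling through mouse TP is given as pIC50. Mean ± SEM of at least three independent experiments, each run in triplicate.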

[1] = biological target: Prostaglandin E2 receptor EP4 subtype (Mus musculus, UniProt P32240); assay: Antagonist activity at mouse EP4 receptor; how it was run: as §1
Sequence of Prostaglandin E2 receptor EP4 subtype (P32240 whole entry): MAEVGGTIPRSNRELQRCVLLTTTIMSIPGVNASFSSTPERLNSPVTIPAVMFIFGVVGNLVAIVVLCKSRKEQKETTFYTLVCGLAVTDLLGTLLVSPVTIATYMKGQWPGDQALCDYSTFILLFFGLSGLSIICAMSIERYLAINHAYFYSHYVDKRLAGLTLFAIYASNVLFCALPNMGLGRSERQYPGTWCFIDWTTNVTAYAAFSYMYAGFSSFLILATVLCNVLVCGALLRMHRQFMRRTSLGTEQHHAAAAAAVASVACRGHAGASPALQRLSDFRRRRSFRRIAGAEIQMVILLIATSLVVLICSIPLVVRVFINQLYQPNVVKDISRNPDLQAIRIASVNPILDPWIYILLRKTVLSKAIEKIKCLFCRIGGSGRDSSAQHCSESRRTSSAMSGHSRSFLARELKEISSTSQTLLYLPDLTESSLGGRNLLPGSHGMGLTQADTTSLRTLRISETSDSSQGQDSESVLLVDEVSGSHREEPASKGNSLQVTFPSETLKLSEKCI

[2] = biological target: Prostaglandin E2 receptor EP2 subtype (Mus musculus, UniProt Q62053); assay: Antagonist activity at mouse EP2 receptor; how it was run: as §1
Sequence of Prostaglandin E2 receptor EP2 subtype (Q62053 whole entry): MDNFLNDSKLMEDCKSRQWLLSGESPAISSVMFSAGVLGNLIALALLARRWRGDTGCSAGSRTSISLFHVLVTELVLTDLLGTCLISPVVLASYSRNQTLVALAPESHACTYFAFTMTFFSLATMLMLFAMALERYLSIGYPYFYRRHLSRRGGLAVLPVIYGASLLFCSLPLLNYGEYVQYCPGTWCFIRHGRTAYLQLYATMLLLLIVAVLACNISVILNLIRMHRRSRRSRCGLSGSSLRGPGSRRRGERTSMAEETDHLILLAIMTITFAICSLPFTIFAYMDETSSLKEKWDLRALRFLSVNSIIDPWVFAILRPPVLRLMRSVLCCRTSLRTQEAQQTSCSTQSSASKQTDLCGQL

[3] = biological target: T2, Prostaglandin E2 receptor EP3 subtype (Mus musculus, UniProt P30557); assay: Antagonist activity at mouse EP3 receptor; how it was run: as §1
T2 sequence (P30557 whole entry): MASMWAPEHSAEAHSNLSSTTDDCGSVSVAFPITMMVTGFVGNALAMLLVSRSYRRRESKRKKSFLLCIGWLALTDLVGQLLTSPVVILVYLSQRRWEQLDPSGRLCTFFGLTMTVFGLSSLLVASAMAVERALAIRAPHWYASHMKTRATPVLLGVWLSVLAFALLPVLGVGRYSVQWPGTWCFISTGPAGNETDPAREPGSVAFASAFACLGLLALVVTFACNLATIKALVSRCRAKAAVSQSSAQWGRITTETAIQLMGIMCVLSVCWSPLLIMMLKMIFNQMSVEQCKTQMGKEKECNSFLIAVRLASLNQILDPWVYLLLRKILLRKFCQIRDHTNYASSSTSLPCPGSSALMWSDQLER

[4] = biological target: T3, Prostaglandin E2 receptor EP1 subtype (Mus musculus, UniProt P35375); assay: Antagonist activity at mouse EP1 receptor expressed in CHOK1 cells assessed as inhibition of 17PTPGE2-induced calcium influx; type: functional, cell-based, CHO-K1
T3 sequence (P35375 whole entry): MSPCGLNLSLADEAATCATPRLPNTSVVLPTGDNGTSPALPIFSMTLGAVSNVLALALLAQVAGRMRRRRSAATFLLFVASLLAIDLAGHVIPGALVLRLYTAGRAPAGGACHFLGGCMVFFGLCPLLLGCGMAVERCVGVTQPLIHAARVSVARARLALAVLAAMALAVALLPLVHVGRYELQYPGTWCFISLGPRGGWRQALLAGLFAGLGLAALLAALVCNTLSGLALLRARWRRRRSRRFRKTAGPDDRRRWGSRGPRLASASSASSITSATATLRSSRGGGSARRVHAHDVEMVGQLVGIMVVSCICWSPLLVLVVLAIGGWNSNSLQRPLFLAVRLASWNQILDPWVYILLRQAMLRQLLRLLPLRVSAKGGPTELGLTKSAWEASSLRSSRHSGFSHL
How it was run: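 CHOk1 cells expressing mouse EP1 were treated with six antagonist concentrations, then challenged with a concentration range of the EP1 agonist 17-phenyl-ω-trinor PGE2. pKD/KD came from transformed Schild regression of the concentration-response curves. Mean ± SEM of at least two independent experiments, each in duplicate.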

[5] = biological target: T4, Prostaglandin E2 receptor EP1 subtype (Mus musculus) (UniProt P35375); assay: Antagonist activity at mouse EP1 receptor expressed in CHOK1 cells assessed as inhibition of 17PTPGE2-induced calcium influx at >100 uM; type: functional, cell-based; settings: CHO-K1
T4 sequence (whole entry): T3 sequence (P35375 whole entry)

Plasma = assay: Fraction unbound in mouse plasma; type: ADME, cell-free
[6] = Drug metabolism in mouse liver microsomes assessed as cytochrome P450-mediated oxidation; type: ADME, Microsome
[7] = Drug metabolism in mouse liver microsomes assessed as esterase-mediated hydrolysis; type: ADME, Microsome
Mus musculus [8] = assay: Antihypertensive activity in mouse assessed as effect on phenylephrine-induced vasopressor activity at 5 mg/kg, sc administered 2 hrs prior to phenylephrine-challenge; type: functional, organism-based; parameters: dose 5 mg/kg
How it was run: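 In the same anesthetized, carotid/jugular-cannulated mouse preparation, phenylephrine 10 μg/kg was given as an IV bolus 2 h after 5 mg/kg sc pretreatment. The change in arterial pressure served as the non-EP vasoconstriction control.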

Mus musculus [9] = assay: Antihypertensive activity in mouse assessed as sulprostone-induced mean arterial pressure at 5 mg/kg, sc administered 2 hr prior to sulprostone-challenge (reference value: 53.3 +/- 2.3 mmHg); type: functional, Artery; settings: route subcutaneous
How it was run: (§2)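 Mice were anesthetized, with the left common carotid artery and right jugular vein cannulated. Arterial pressure was recorded directly via the carotid catheter. Test agent or vehicle was given 5 mg/kg sc. After 2 h, an IV bolus went through the jugular catheter: 20 μg/kg 17-phenyl-ω-trinor PGE2 (EP1) or 10 μg/kg sulprostone (EP3). Read-out was change in MAP. n = 3 per group; two-tailed Student's t test.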

Mus musculus [10] = assay: Antihypertensive activity in mouse assessed as 17PTPGE2-induced mean arterial pressure at 5 mg/kg, sc administered 2 hr prior to 17PTPGE2-challenge (reference value: 50.3 +/- 5.5 mmHg); type: functional, Artery; settings: route subcutaneous; how it was run: as §2
Mus musculus [11] = assay: AUC in mouse at 5 mg/kg, sc; type: ADME, organism-based, Plasma; parameters: dose 5 mg/kg, route subcutaneous; settings: in vivo
How it was run: (§3)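 Subcutaneous dose of 5 mg/kg in mice (n = 3). Plasma sampled intermittently to build a concentration-time profile. Cmax, tmax and AUC were taken from that profile.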

[12] = Drug metabolism in mouse liver microsomes assessed as cytochrome P450-mediated benzylic oxidation; type: ADME, Microsome
[13] = Drug metabolism in mouse liver microsomes assessed as cytochrome P450-mediated methylene linker oxidation; type: ADME, Microsome
[14] = Drug metabolism in mouse liver microsomes assessed as esterase-mediated sulfonamide hydrolysis; type: ADME, Microsome
Mus musculus [15] = assay: Cmax in mouse at 5 mg/kg, sc; type: ADME, organism-based; parameters: dose 5 mg/kg, route subcutaneous; settings: in vivo; how it was run: as §3
Mus musculus [16] = assay: Tmax in mouse at 5 mg/kg, sc; type: ADME, organism-based; parameters: dose 5 mg/kg, route subcutaneous; settings: in vivo; how it was run: as §3
[17] = Oral bioavailability in mouse at 10 mg/kg; type: ADME, organism-based; settings: in vivo
How it was run: (§4)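 Mice were dosed IV at 1 mg/kg or orally at 10 mg/kg. From plasma, the following were derived: systemic plasma clearance, Vss, t1/2 and oral bioavailability (%F).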

[18] = Volume of distribution at steady state in mouse at 1 mg/kg, iv; type: ADME, organism-based; parameters: dose 1 mg/kg, route intravenous; settings: in vivo, read-out: Vdss
How it was run: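 Mouse plasma pharmacokinetics after a single intravenous 1 mg/kg dose. Systemic plasma clearance and volume of distribution predicted at steady state were derived from the IV data. A separate oral arm at 10 mg/kg was used for bioavailability.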

[19] = Half life in mouse at 1 mg/kg, iv; type: ADME, organism-based; parameters: dose 1 mg/kg, route intravenous; settings: in vivo
How it was run: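 Single intravenous dose of 1 mg/kg given to mice. Half-life was derived from systemic plasma levels. Plasma clearance (CLp) and steady-state volume of distribution (Vss) came from the same study. A separate 10 mg/kg oral arm was run for bioavailability.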

[20] = Plasma clearance in mouse at 1 mg/kg, iv; type: ADME, organism-based; parameters: dose 1 mg/kg, route intravenous; how it was run: as §4

pIC50 (Thromboxane A2 receptor)	Ki [1]	Ki [2]	Ki [3]	Kd ([4]; read-out: Kd)	SMILES	further results
< 6	> 1 µM	> 1 µM	> 1 µM	2.63 µM	NC(=O)c1cccc(Cc2cc(Cl)ccc2OCc2ccc(Cl)cc2F)n1	
< 6	> 1 µM	> 1 µM	> 1 µM	1.38 µM	CCC(C)NC(=O)c1cccc(Cc2cc(Cl)ccc2OCc2ccc(Cl)cc2F)n1 (stereo not drawn)	
< 6	> 1 µM	> 1 µM	> 1 µM	0.912 µM	O=C(NC1CCC1)c1cccc(Cc2cc(Cl)ccc2OCc2ccc(Cl)cc2F)n1	
< 6	> 1 µM	> 1 µM	0.214 µM	0.302 µM	CC(C)CNC(=O)c1cccc(Cc2cc(Cl)ccc2OCc2ccc(Cl)cc2F)n1	Fu (Plasma): 0.01; Drug metabolism [6]: Active; Drug metabolism [7]: Active
< 6	> 1 µM	> 1 µM	> 1 µM	0.549 µM	O=C(NCC1CC1)c1cccc(Cc2cc(Cl)ccc2OCc2ccc(Cl)cc2F)n1	

Continued, molecule first:

SMILES	pIC50 (Thromboxane A2 receptor)	Ki [1]	Ki [2]	Ki [3]	Kd ([4]; read-out: Kd)	further results
CCN(CC)C(=O)c1cccc(Cc2cc(Cl)ccc2OCc2ccc(Cl)cc2F)n1	< 6	> 1 µM	> 1 µM	> 1 µM	0.447 µM	
O=C(NS(=O)(=O)c1ccc(Cl)c(Cl)c1)c1cccc(Cc2cc(Cl)ccc2OCc2ccc(Cl)cc2F)n1	< 6	> 1 µM	> 1 µM	0.0661 µM	0.214 µM	
Cc1ccc(S(=O)(=O)NC(=O)c2cccc(Cc3cc(Cl)ccc3OCc3ccc(Cl)cc3F)n2)cc1	< 6	> 1 µM	> 1 µM	> 1 µM	0.214 µM	
CCCS(=O)(=O)NC(=O)c1cccc(Cc2cc(Cl)ccc2OCc2ccc(Cl)cc2F)n1	< 6	> 1 µM	> 1 µM	> 1 µM		Activity [5]: inactive
O=C(NS(=O)(=O)c1cc(Cl)ccc1Cl)c1cccc(Cc2cc(Cl)ccc2OCc2ccc(Cl)cc2F)n1	< 6	> 1 µM	> 1 µM	0.204 µM	0.0537 µM	Kd ([4]; read-out: pKd (converted)): 0.0562 µM
O=C(c1cccc(Cc2cc(Cl)ccc2OCc2ccc(Cl)cc2F)n1)N1CCCC1	< 6	> 1 µM	> 1 µM	> 1 µM	15.8 µM	
CC(C)(C)NC(=O)c1cccc(Cc2cc(Cl)ccc2OCc2ccc(Cl)cc2F)n1	< 6	> 1 µM	> 1 µM	> 1 µM	4.36 µM	
O=C(NC1CC2CCC1C2)c1cccc(Cc2cc(Cl)ccc2OCc2ccc(Cl)cc2F)n1 (stereo not drawn)	< 6	> 1 µM	> 1 µM	> 1 µM	2.19 µM	
O=C(NS(=O)(=O)c1ccc(Cl)cc1)c1cccc(Cc2cc(Cl)ccc2OCc2ccc(Cl)cc2F)n1	< 6	> 1 µM	> 1 µM	0.107 µM	0.0407 µM	Activity (Mus musculus [8]): inactive; Activity (Mus musculus [9]): 32 mmHg; Activity (Mus musculus [10]): 27 mmHg; AUC (Mus musculus [11]): 7.508 µM·h; Fu (Plasma): 0.004; Drug metabolism [12]: Active; Drug metabolism [13]: Active; Drug metabolism [14]: Active; Cmax (Mus musculus [15]): 504 nM; Tmax (Mus musculus [16]): 2 h
O=C(O)c1cccc(Cc2cc(Cl)ccc2OCc2ccc(Cl)cc2F)n1		> 1 µM	1.74 µM	> 1 µM	0.0479 µM	Fu (Plasma): 0.005; bioavailability [17]: 13.8%; Vd [18]: 0.9 L/kg; half-life [19]: 1.08 h; clearance [20]: 59.2 mL/min/kg
